From PMC7814465 (Cell reports, 2020)

Tests used:
Imp7 = experiment: Pull-down from HeLa cytosol, Imp7; type: binding; settings: biotinylated peptide, western blot
Outline: (§1)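 Biotin-DPR bait (5 μg per 10 μl beads) immobilised overnight with 2 mg/ml ovalbumin. Prey bound in B-buffer with 2 mg/ml BSA, washed without BSA, eluted in 2× SDS loading buffer. Two independent replicates.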

Impβ = experiment: Pull-down from HeLa cytosol, Impβ; type: binding; settings: biotinylated peptide, western blot
Outline: as §1

Impα3 [1] = experiment: Pull-down from HeLa cytosol, Impα3; type: binding; settings: biotinylated peptide, western blot
Outline: as §1

TNPO1 = target: T1, TNPO1 (Homo sapiens, UniProt Q92973); experiment: Pull-down from HeLa cytosol, TNPO1; type: binding; settings: biotinylated peptide, western blot
T1 sequence (Q92973 1-898): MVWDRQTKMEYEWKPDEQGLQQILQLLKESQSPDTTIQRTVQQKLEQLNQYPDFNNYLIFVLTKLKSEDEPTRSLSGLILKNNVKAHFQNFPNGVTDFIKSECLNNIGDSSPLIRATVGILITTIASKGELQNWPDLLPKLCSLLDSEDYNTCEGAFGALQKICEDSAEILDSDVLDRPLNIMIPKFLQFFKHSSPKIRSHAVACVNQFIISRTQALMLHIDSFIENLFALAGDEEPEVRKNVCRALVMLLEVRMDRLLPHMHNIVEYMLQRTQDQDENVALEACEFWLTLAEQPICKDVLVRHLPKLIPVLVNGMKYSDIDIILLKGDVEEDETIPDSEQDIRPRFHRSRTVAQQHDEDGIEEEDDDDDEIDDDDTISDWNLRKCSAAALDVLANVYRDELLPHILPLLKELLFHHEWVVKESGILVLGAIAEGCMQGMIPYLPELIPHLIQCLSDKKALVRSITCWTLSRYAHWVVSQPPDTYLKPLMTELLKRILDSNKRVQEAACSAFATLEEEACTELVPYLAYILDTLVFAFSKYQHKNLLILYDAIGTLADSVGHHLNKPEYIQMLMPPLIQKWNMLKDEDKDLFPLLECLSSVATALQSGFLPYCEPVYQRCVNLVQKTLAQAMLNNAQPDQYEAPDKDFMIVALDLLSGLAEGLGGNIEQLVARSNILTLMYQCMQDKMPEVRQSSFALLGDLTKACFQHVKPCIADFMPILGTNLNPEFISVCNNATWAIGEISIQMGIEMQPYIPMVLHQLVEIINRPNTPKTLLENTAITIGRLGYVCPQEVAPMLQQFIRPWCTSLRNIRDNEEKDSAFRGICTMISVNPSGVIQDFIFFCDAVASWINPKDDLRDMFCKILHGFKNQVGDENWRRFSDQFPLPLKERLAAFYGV
Outline: (§2)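 It was cleared at 21,000 g, 4°C. Cytosol was incubated under physiological buffer conditions with biotinylated DPR peptides immobilized on ovalbumin-blocked streptavidin beads, and bound NTRs were detected by western blot.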

TNPO3 = experiment: Pull-down from HeLa cytosol, TNPO3; type: binding; settings: biotinylated peptide, western blot
Outline: as §2

Impα3 [2] = experiment: Pull-down with purified Impα3; type: binding, rat; settings: biotinylated peptide, purified Impα3, pH 7.5, 200 mM NaCl
Outline: (§3)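 Streptavidin beads were blocked with 20 mg/ml ovalbumin, then loaded overnight with 5 µg biotinylated DPR peptide per reaction. 5 µg purified prey protein was added in 50 mM Tris pH 7.5, 200 mM NaCl, 1 mM MgCl2, 5% glycerol, 2 mM DTT, 2 mg/ml BSA. After washes, bound protein was eluted in SDS loading buffer and analysed by SDS-PAGE with Sypro-Ruby staining. Two independent replicates.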

Impα1 = experiment: Pull-down with purified Impα1; type: binding; settings: biotinylated peptide, purified Impα1, Figure S1E
Outline: as §3

[3] = test system: Impβ (His-S-Impβ, in the absence of Impα); experiment: Sedimentation assay, Impβ alone; type: biochemical
Outline: (§4)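 Protein was 1 µM purified NTR alone, or 500 nM Impα with 500 nM Impβ. Samples were centrifuged 15 min at 21,000 g, 4°C. Equal volumes of supernatant and pellet were analysed by SDS-PAGE with Sypro-Ruby stain or western blot.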

CRM1 = experiment: Sedimentation assay, CRM1; type: biochemical
Outline: as §4

TNPO1 (His-TNPO1) = experiment: SDD-AGE oligomer formation, TNPO1; type: biochemical; settings: 10-fold molar excess: 2 μM importin, 20 μM TMR-DPR, pH 7.5, 200 mM NaCl, 1 h RT
Impα3 (His-Impα3) = experiment: SDD-AGE oligomer formation, Impα3; type: biochemical, rat; settings: 10-fold molar excess: 2 μM importin, 20 μM TMR-DPR, pH 7.5, 200 mM NaCl, 1 h RT
[4] = test system: nuclear import of GCR2-GFP2-cNLS in HeLa cells; experiment: Hormone-induced nuclear import assay, cNLS reporter; type: cell-based; settings: 10 µM TMR-GR25, 2 h; three independent experiments, 14-61 cells
Outline: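 HeLa cells were passaged at least twice in DMEM with 10% dialyzed FBS and expressed the GCR2-GFP2-MBP-cNLS reporter. They were pre-incubated 2 h with 10 µM TMR-labeled DPR peptide added once to serum-free imaging medium. Import was induced with 5 µM (final) dexamethasone, and spinning-disk live imaging ran 40–50 min at 2.5-min intervals. Only peptide-positive cells were quantified. N/C ratio is given as mean ± SEM of three experiments, with area under the curve compared by unpaired t test.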

[5] = test system: GCR2-GFP2 reporter in HeLa cells; experiment: Diffusion of reporter without NLS into nucleus; type: cell-based; settings: 10 µM TMR-GR25, 2 h; three independent experiments, 43-102 cells
[6] = test system: GCR2-GFP2 reporter in cytoplasm; experiment: FRAP of cytoplasmic GCR2-GFP2 reporter; type: cell-based; settings: 10 µM GR25, 2 h, dexamethasone; 34-38 cells, two independent experiments
[7] = test system: TDP-43 (TDP-43-Tev-MBP/MBP-Tev-TDP-43-GFP); experiment: TDP-43 condensate formation with DPRs, microscopy; type: biochemical; settings: TMR-labeled DPR, equimolar (1x) or two-fold (2x), 2 μM TDP-43/TDP-43-GFP, Tev cleavage, 200 mM NaCl, pH 7.5
Outline: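 Size-exclusion-purified TDP-43-MBP-His (2 μM) was mixed with substoichiometric MBP-TDP-43-GFP-His (1:4–1:5). Condensates were imaged by laser scanning confocal microscopy.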

GAPDH in HeLa cytosol = experiment: Sedimentation assay from HeLa cytosol, GAPDH; type: biochemical; settings: highest GR/PR concentrations
Impb = settings: FRET sensors and bead Halo assays; ref Hayes et al., 2019; cited from earlier work
[8] = test system: GR- or PR-induced TDP-43 condensates; experiment: Suppression of GR- or PR-induced TDP-43 condensates by NTRs; type: biochemical; settings: equimolar NTR; TMR-GR25 or TMR-PR25; Tev cleavage
Outline: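 SEC-purified TDP-43-MBP-His (2 μM) was mixed with MBP-TDP-43-GFP-His at 1:4–1:5, together with equimolar TMR-labelled DPR, with or without NTRs. Mixing preceded cleavage with 100 μg/ml His-Tev in 50 mM Tris pH 7.5, 200 mM NaCl, 2 mM DTT. Condensates were imaged by laser scanning confocal microscopy.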

TDP-43 condensates = experiment: Suppression of phase separation of TDP-43 alone by NTRs; type: biochemical; settings: equimolar NTR, 5 μM TDP-43, Tev cleavage
Outline: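 TDP-43-MBP-His (Ni-NTA then amylose purified) and TNPO1 were buffer-exchanged into 20 mM HEPES-NaOH pH 7.4, 150 mM NaCl, 1 mM DTT. TDP-43 at 5 μM, with or without 5 μM TNPO1, was started with 1 μg/ml Tev protease. Absorbance at 395 nm was read over 16 h and normalised to TDP-43 + Tev alone.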

TDP-43 [9] = experiment: Sedimentation of TDP-43 with GST-GR25 and NTRs; type: biochemical; settings: GST-GR25, NTR added prior to Tev cleavage; three independent experiments
Outline: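 1 µM TDP-43-MBP-His was Tev-cleaved (20 µg/ml His-Tev, 60 min, 30°C) with or without equimolar GST-tagged DPR and/or NTRs, then spun 15 min at 21,000 g, 4°C. Equal supernatant and pellet volumes were analysed by SDS-PAGE with Sypro-Ruby or western blot. Percentage of soluble cleaved TDP-43 is the mean ± SEM of three experiments, compared by one-way ANOVA with Dunnett's test.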

GST-GR25 / TDP-43 = experiment: Sedimentation of GST-GR25 with TDP-43 and NTRs; type: biochemical; settings: equimolar NTR; three independent experiments
Outline: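 1 µM TDP-43-MBP-His was Tev-cleaved (20 µg/ml His-Tev, 60 min, 30°C) with or without equimolar GST-tagged DPR and/or NTRs. Samples were centrifuged 15 min at 21,000 g, 4°C. Equal volumes of supernatant and pellet were analysed by anti-GST western blot.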

TDP-43 [10] = experiment: TDP-43 turbidity assay; type: biochemical; settings: n = 3
Outline: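 TDP-43-MBP-His (Ni-NTA then amylose purified) and TNPO1 were buffer-exchanged into 20 mM HEPES-NaOH pH 7.4, 150 mM NaCl, 1 mM DTT. TDP-43 at 5 µM final was combined with 2 µM DPR peptide (PBS control), 5 µM TNPO1, or both. Phase separation was started with 1 µg/ml Tev protease, and absorbance at 395 nm was followed over 16 h. Values were normalized to TDP-43 plus Tev alone.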

TDP-43 in HeLa cytosol = experiment: Suppression by NTRs of GR-induced precipitation of cytosolic TDP-43; type: biochemical; settings: equimolar NTR, three independent experiments
Outline: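 Cytosol came from digitonin-permeabilised HeLa cells, cleared at 21,000 g. TMR-DPRs were added and the mix held 15 min at 4°C, then spun at 21,000 g for 15 min. Equal volumes of pellet and supernatant were analysed by western blot.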

[11] = 10-fold molar excess of TMR-labeled DPR, n = 3
[12] = extremely high concentrations (up to 40x)

Molecule: poly-GR: arginine-rich dipeptide repeat protein species; in the experiments mostly GR25
- binding in pull-down (Imp7): bound equally to both poly-GR and poly-PR
- binding in pull-down (Impβ): bound equally to both poly-GR and poly-PR
- binding in pull-down (Impα3 [1]): bound equally to both poly-GR and poly-PR
- binding in pull-down (TNPO1): bound preferentially to poly-GR
- binding in pull-down (TNPO3): bound preferentially to poly-GR
- direct binding in pull-down (Impα3 [2]): preferentially to poly-GR
- direct binding in pull-down (Impα1): preferentially to poly-GR
- solubility of Impβ [3, 11]: remained mainly soluble
- precipitation of Impβ, titration [3, 12]: only partial or no precipitation
- solubility of CRM1 (CRM1; [11]): remained mainly soluble
- precipitation of CRM1, titration (CRM1; [12]): only partial or no precipitation
- oligomer formation of TNPO1 (SDS-resistant) (TNPO1 (His-TNPO1)): SDS-resis-tant oligomers
- oligomer formation of Impα3 (SDS-resistant) (Impα3 (His-Impα3)): SDS-resis-tant oligomers
- nuclear import of cNLS reporter (N/C ratio) [4]: reduced nuclear import
- diffusion of reporter without NLS into nucleus (N/C ratio) [5]: only mildly affected
- mobility of GCR2-GFP2 reporter in cytoplasm (FRAP) [6]: unchanged
- TDP-43 condensate formation [7]: formation of condensates
- precipitation of GAPDH from HeLa cytosol (GAPDH in HeLa cytosol): not precipitated
- direct binding to Impb in vitro (Impb): direct binding

B1: TNPO1: nuclear import receptor, recombinant (protein)
chain: T1 sequence (Q92973 1-898)
modifications: left off: His6, N-terminal, kept
- suppression of GR- or PR-induced TDP-43 condensates [8]: suppress the GR- or PR-induced formation of TDP-43 condensates
- suppression of phase separation of TDP-43 alone (TDP-43 condensates): unable to abolish condensate formation of TDP-43
- reversal of poly-GR-enhanced sedimentation of TDP-43 (TDP-43 [9]): efficiently reverted
- rescue of GST-GR25 solubility in presence of TDP-43 (GST-GR25 / TDP-43): completely rescued
- effect on GR-mediated promotion of TDP-43 turbidity (TDP-43 [10]; 5 μM TNPO1, 2 μM GR20, 5 μM TDP-43, 395 nm, 16 h): effectively suppressed
- effect on TDP-43 turbidity increase in absence of GR (TDP-43 [10]; 5 μM TNPO1, 5 μM TDP-43, Tev cleavage, 395 nm): did not affect
- suppression of GR-induced precipitation of cytosolic TDP-43 (TDP-43 in HeLa cytosol): efficiently suppressed GR-induced precipitation of cytosolic TDP-43
